Reference: ChEMBL document CHEMBL2203196, “Synthesis, antiproliferative and apoptotic activities of N-(6(4)-indazolyl)-benzenesulfonamide derivatives as potential anticancer agents” (Eur J Med Chem, 2012)
pIC50: −log10 of the molar value. Active and inactive are the calls of the source. The calls are words filed in the database; no cut-off is given here.

Assays:
[1] = tested on: A2780; experiment: Cell cycle arrest in human A2780 cells assessed as cells with > 4n chromosomes at 6.8 to 102.3 uM after 72 hrs by propidium iodide staining-based FACS flow cytometry; assay type: functional
[2] = tested on: A2780; experiment: Cell cycle arrest in human A2780 cells assessed as accumulation at G2/M phase at 6.8 to 102.3 uM after 72 hrs by propidium iodide staining-based FACS flow cytometry (reference value: 23.1 +/- 2.5 %); assay type: functional
[3] = tested on: A2780; experiment: Cell cycle arrest in human A2780 cells assessed as accumulation at S phase at 6.8 to 102.3 uM after 72 hrs by propidium iodide staining-based FACS flow cytometry (reference value: 25.9 +/- 4.7 %); assay type: functional
[4] = tested on: A2780; experiment: Cell cycle arrest in human A2780 cells assessed as accumulation at G0/G1 phase at 6.8 to 102.3 uM after 72 hrs by propidium iodide staining-based FACS flow cytometry (reference value: 51 +/- 6.2 %); assay type: functional
[5] = tested on: A2780; experiment: Cell cycle arrest in human A2780 cells assessed as accumulation at G2/M phase at IC50 after 72 hrs by propidium iodide staining-based FACS flow cytometry (reference value: 23.1 +/- 2.5 %); assay type: functional
[6] = tested on: A2780; experiment: Cell cycle arrest in human A2780 cells assessed as accumulation at S phase at IC50 after 72 hrs by propidium iodide staining-based FACS flow cytometry (reference value: 25.9 +/- 4.7 %); assay type: functional
[7] = tested on: A2780; experiment: Cell cycle arrest in human A2780 cells assessed as accumulation at G0/G1 phase at IC50 after 72 hrs by propidium iodide staining-based FACS flow cytometry (reference value: 51 +/- 6.2 %); assay type: functional
[8] = tested on: A2780; experiment: Upregulation of p53 expression in human A2780 cells at IC50 after 24 hrs by Western blot analysis; assay type: functional, cell-based
How it was run: (§1)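 A2780 cells treated at IC₅₀ and harvested at 24, 48, 72 h; lysed 30 min at 4 °C in 1% Triton X-100, 0.15 M NaCl, 10 mM Tris pH 7.4 with protease inhibitors; Bradford protein assay; 50 µg protein resolved on 12% SDS-PAGE, transferred to nitrocellulose, Ponceau S loading check, blocked overnight 2% BSA in TBST at 4 °C, probed for p53 or bax.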

[9] = tested on: A2780; experiment: Upregulation of Bax expression in human A2780 cells at IC50 after 48 hrs by Western blot analysis; assay type: functional, cell-based; how it was run: as §1
[10] = tested on: P388; experiment: Induction of apoptosis in mouse P388 cells assessed as change in nuclear morphology at IC50 after 3 days by DAPI staining-based fluorescence microscopy relative to control; assay type: functional
How it was run: (§2)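 Cells plated at 5000–10000/well, left 6–8 h, then treated at MTT-derived IC₅₀ or IC₉₀; washed in cold PBS, fixed in 70% ethanol at 4 °C, stained with DAPI just before microscopy; percent apoptotic segmented nuclei scored against untreated controls; mean ± SD of 4–6 data.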

[11] = tested on: P388; experiment: Induction of apoptosis in mouse P388 cells assessed as change in nuclear morphology at 0.97 to 957 uM after 3 days by DAPI staining-based fluorescence microscopy relative to control; assay type: functional; how it was run: as §2
[12] = tested on: A549; experiment: Induction of apoptosis in human A549 cells assessed as change in nuclear morphology at IC50 after 3 days by DAPI staining-based fluorescence microscopy relative to control; assay type: functional; how it was run: as §2
[13] = tested on: A549; experiment: Induction of apoptosis in human A549 cells assessed as change in nuclear morphology at 0.97 to 957 uM after 3 days by DAPI staining-based fluorescence microscopy relative to control; assay type: functional; how it was run: as §2
[14] = tested on: A2780; experiment: Induction of apoptosis in human A2780 cells assessed as change in nuclear morphology at IC50 after 3 days by DAPI staining-based fluorescence microscopy relative to control; assay type: functional; how it was run: as §2
[15] = tested on: A2780; experiment: Induction of apoptosis in human A2780 cells assessed as change in nuclear morphology at 0.97 to 957 uM after 3 days by DAPI staining-based fluorescence microscopy relative to control; assay type: functional; how it was run: as §2
[16] = tested on: P388; experiment: Cytotoxicity against mouse P388 cells after 72 hrs by MTT assay; assay type: functional, cell-based; conditions: P388, 72 h
How it was run: (§3)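 Cells plated at 900–1800/well for exponential growth, centrifuged 275 g 2 min, left 6–8 h, then exposed 72 h to at least 5 concentrations (1:10 serial dilutions) in duplicate; MTT read-out; IC₅₀ from single concentration–response curves; mean ± SD of 3–9 experiments.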

[17] = tested on: A549; experiment: Cytotoxicity against human A549 cells after 72 hrs by MTT assay; assay type: functional, cell-based; conditions: A549, 72 h; how it was run: as §3
[18] = tested on: A2780; experiment: Cytotoxicity against human A2780 cells after 72 hrs by MTT assay; assay type: functional, cell-based; conditions: A2780, 72 h; how it was run: as §3
[19] = tested on: A2780; experiment: Induction of apoptosis in human A2780 cells assessed as change in nuclear morphology at > 200 uM after 3 days by DAPI staining-based fluorescence microscopy relative to control; assay type: functional; how it was run: as §2
[20] = tested on: A549; experiment: Induction of apoptosis in human A549 cells assessed as change in nuclear morphology at > 200 uM after 3 days by DAPI staining-based fluorescence microscopy relative to control; assay type: functional; how it was run: as §2

CCOc1ccc(NS(=O)(=O)c2ccc(OC)cc2)c2c(Cl)n[nH]c12
Activity [1]: 11.3%
Activity [2]: 69.6%
Activity [3]: 8.4%
Activity [4]: 10.8%
Activity [5]: 26.9%
Activity [6]: 10.4%
Activity [7]: 62.7%
Activity [8]: Active
Activity [9]: Active
Activity [10]: 47.3%
Activity [11]: 98%
Activity [12]: 34.8%
Activity [13]: 64.5%
Activity [14]: 23.3%
Activity [15]: 36.8%
pIC50 [16]: 6.24
pIC50 [17]: 5.23
pIC50 [18]: 5.91

CCOc1ccc(NS(=O)(=O)c2ccc(C)cc2)c2[nH]ncc12
Activity [1]: 11.6%
Activity [2]: 71.4%
Activity [3]: 8.2%
Activity [4]: 8.9%
Activity [5]: 33.7%
Activity [6]: 12.6%
Activity [7]: 53.7%
Activity [8]: Active
Activity [9]: Active
Activity [10]: 19%
Activity [11]: 56%
Activity [12]: 18.8%
Activity [13]: 24.9%
Activity [14]: 12.5%
Activity [19]: 27%
pIC50 [16]: 5.24
pIC50 [17]: 4.60
pIC50 [18]: 5.10

C=CCn1ncc2c(NS(=O)(=O)c3ccc(C)cc3)ccc(OCC)c21
pIC50 [16]: 4.29
pIC50 [17]: 4.00
pIC50 [18]: 4.21

Cc1ccc(S(=O)(=O)Nc2ccc3c(Br)n[nH]c3c2)cc1
pIC50 [16]: 4.18
pIC50 [17]: < 4.00
pIC50 [18]: 3.99

CCOc1ccc(NS(=O)(=O)c2ccc(C)cc2)c2cn(C)nc12
Activity [1]: 12%
Activity [2]: 64.5%
Activity [3]: 13.7%
Activity [4]: 9.9%
Activity [5]: 29.3%
Activity [6]: 27.3%
Activity [7]: 43.5%
Activity [10]: 10.3%
Activity [11]: 94.3%
Activity [12]: 22.3%
Activity [20]: 54.3%
Activity [14]: 33.5%
Activity [19]: 51.5%
pIC50 [16]: 5.38
pIC50 [17]: 4.84
pIC50 [18]: 5.08

Cc1ccc(S(=O)(=O)Nc2cccc3c2cnn3C)cc1
Activity [1]: 6.8%
Activity [2]: 69.2%
Activity [3]: 15%
Activity [4]: 9.1%
Activity [5]: 23.7%
Activity [6]: 11.3%
Activity [7]: 65%
Activity [8]: Active
Activity [9]: inactive
Activity [10]: 37.3%
Activity [11]: 91.3%
Activity [12]: 28%
Activity [20]: 41.2%
Activity [14]: 7.3%
Activity [19]: 24%
pIC50 [16]: 5.47
pIC50 [17]: 5.16
pIC50 [18]: 5.18

CCOc1ccc(NS(=O)(=O)c2ccc(C)cc2)c2cn[nH]c12
pIC50 [16]: 4.36
pIC50 [17]: 4.23
pIC50 [18]: 4.26

C=CCn1cc2ccc(NS(=O)(=O)c3ccc(C)cc3)c(OCC)c2n1
pIC50 [16]: 4.16
pIC50 [17]: < 4.00
pIC50 [18]: < 4.00

Cc1ccc(S(=O)(=O)Nc2cccc3[nH]nc(Br)c23)cc1
pIC50 [16]: 4.27
pIC50 [17]: 4.08
pIC50 [18]: 4.15

C=CCn1cc2ccc(NS(=O)(=O)c3ccc(C)cc3)cc2n1
Activity [1]: 11.1%
Activity [2]: 72.7%
Activity [3]: 5.5%
Activity [4]: 10.8%
Activity [5]: 24.2%
Activity [6]: 9.8%
Activity [7]: 66%
Activity [8]: Active
Activity [9]: Active
Activity [10]: 30%
Activity [11]: 68.7%
Activity [12]: 51.2%
Activity [20]: 29.2%
Activity [14]: 19.3%
Activity [19]: 66.5%
pIC50 [16]: 5.36
pIC50 [17]: 4.92
pIC50 [18]: 5.31

Cc1ccc(S(=O)(=O)Nc2ccc3c(Br)nn(S(=O)(=O)c4ccc(C)cc4)c3c2)cc1
pIC50 [16]: 4.29
pIC50 [17]: 3.98
pIC50 [18]: 4.13

Cc1ccc(S(=O)(=O)Nc2ccc3c[nH]nc3c2)cc1
pIC50 [16]: 4.15
pIC50 [17]: < 4.00
pIC50 [18]: 4.06

COc1ccc(S(=O)(=O)Nc2cccc3[nH]nc(Cl)c23)cc1
Activity [1]: 12.8%
Activity [2]: 70.1%
Activity [3]: 7.8%
Activity [4]: 9.4%
Activity [5]: 25.9%
Activity [6]: 18%
Activity [7]: 56.1%
Activity [8]: Active
Activity [9]: Active
Activity [10]: 11.5%
Activity [11]: 74%
Activity [12]: 34.3%
Activity [13]: 70.8%
Activity [14]: 23.6%
Activity [15]: 46.6%
pIC50 [16]: 6.30
pIC50 [17]: 5.74
pIC50 [18]: 6.07

CCOc1ccc(NS(=O)(=O)c2ccc(C)cc2)c2c(Br)n[nH]c12
Activity [1]: 8.1%
Activity [2]: 71.5%
Activity [3]: 10.3%
Activity [4]: 10.2%
Activity [5]: 24.3%
Activity [6]: 14.2%
Activity [7]: 61.5%
Activity [8]: Active
Activity [9]: Active
Activity [10]: 9.8%
Activity [11]: 87.5%
Activity [12]: 2.8%
Activity [13]: 32.3%
Activity [14]: 12.8%
Activity [15]: 34.3%
pIC50 [16]: 5.28
pIC50 [17]: 4.76
pIC50 [18]: 4.98

Cc1ccc(S(=O)(=O)Nc2cccc3[nH]ncc23)cc1
pIC50 [16]: 4.07
pIC50 [17]: < 4.00
pIC50 [18]: < 4.00
